Measured values from ChEMBL document CHEMBL3045605, “Synthesis and anticancer evaluation of novel 3,5-diaryl-thiazolo[4,5-d]pyrimidin-2-one derivatives” (2013).

Legend:
Format in all cases: functional
OVCAR-8 = assay: Anticancer activity against Homo sapiens (human) OVCAR8 cells by SRB assay
Method in brief: (§1)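 Five-dose NCI 60-cell-line panel testing at tenfold dilutions from 10−4 to 10−8 M, with growth read by sulforhodamine B protein staining. For each cell line: GI50 is the molar concentration giving half growth inhibition; TGI is total growth inhibition (cytostatic); LC50 is the molar concentration killing 50% of the initial cells (cytotoxic).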

SW-620 = assay: Anticancer activity against Homo sapiens (human) SW620 cells assessed as cell growth at 10 uM by SRB assay; conditions: read-out: Activity
Method in brief: (§2)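 NCI 60-cell human tumour panel (leukemia, melanoma, lung, colon, CNS, breast, ovarian, prostate, renal lines) given a single 10−5 M dose. Growth is expressed as percent growth of treated cells relative to untreated controls, with cell growth/viability estimated by sulforhodamine B protein staining.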

NCI-H23 = assay: Anticancer activity against Homo sapiens (human) NCI-H23 cells by SRB assay; method in brief: as §1
DU-145 = assay: Anticancer activity against Homo sapiens (human) DU145 cells assessed as cell growth at 10 uM by SRB assay; conditions: read-out: Activity
Method in brief: (§3)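 NCI 60-cell human tumour panel (nine cancer types) screened at one concentration, 10−5 M. Cell growth estimated by sulforhodamine B protein staining and reported as percent growth of treated cells relative to untreated controls.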

HT-29 [1] = assay: Anticancer activity against Homo sapiens (human) HT-29 cells assessed as cell growth at 10 uM by SRB assay; conditions: read-out: Activity; method in brief: as §3
A549 = assay: Anticancer activity against Homo sapiens (human) A549/ATCC cells by SRB assay
Method in brief: (§4)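 NCI 60-line panel, five tenfold dilutions from 10−4 to 10−8 M, growth read by sulforhodamine B staining against untreated controls. From the dose–response per line: GI50 (molar concentration giving half growth inhibition), TGI (molar concentration giving total growth inhibition, cytostatic) and LC50 (molar concentration killing 50% of initial cells, cytotoxic).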

K562 = assay: Anticancer activity against Homo sapiens (human) K562 cells assessed as cell growth at 10 uM by SRB assay; conditions: read-out: Activity; method in brief: as §3
SF-295 [2] = assay: Anticancer activity against Homo sapiens (human) SF295 cells by SRB assay; method in brief: as §1
SNB-75 = assay: Anticancer activity against Homo sapiens (human) SNB75 cells by SRB assay; method in brief: as §1
SNB-19 = assay: Anticancer activity against Homo sapiens (human) SNB19 cells by SRB assay; method in brief: as §1
HL-60(TB) [3] = assay: Anticancer activity against Homo sapiens (human) HL-60(TB) cells assessed as cell growth at 10 uM by SRB assay; conditions: read-out: Activity
Method in brief: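 NCI 60-cell-line human tumour panel screen at a single 10−5 M concentration. Cell growth was estimated by sulforhodamine B protein staining. Results are given as percent growth of treated cells relative to untreated controls.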

KM12 = assay: Anticancer activity against Homo sapiens (human) KM12 cells by SRB assay; method in brief: as §4
CCRF-CEM = assay: Anticancer activity against Homo sapiens (human) CCRF-CEM cells assessed as cell growth at 10 uM by SRB assay; conditions: read-out: Activity; method in brief: as §3
HT-29 [4] = assay: Anticancer activity against Homo sapiens (human) HT-29 cells by SRB assay; method in brief: as §4
MOLT-4 = assay: Anticancer activity against Homo sapiens (human) MOLT4 cells by SRB assay; method in brief: as §1
U-251 = assay: Anticancer activity against Homo sapiens (human) U251 cells assessed as cell growth at 10 uM by SRB assay; conditions: read-out: Activity; method in brief: as §2
BT-549 = assay: Anticancer activity against Homo sapiens (human) BT549 cells assessed as cell growth at 10 uM by SRB assay; conditions: read-out: Activity; method in brief: as §3
SF-295 [5] = assay: Anticancer activity against Homo sapiens (human) SF295 cells assessed as cell growth at 10 uM by SRB assay; conditions: read-out: Activity
Method in brief: (§5)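 Single-dose screen in the NCI 60-human-tumour-cell-line panel (nine cancer types) at 10−5 M. Cell growth was estimated by sulforhodamine B protein staining and reported as percent growth of treated cells relative to untreated controls.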

SK-MEL-2 = assay: Anticancer activity against Homo sapiens (human) SK-MEL-2 cells assessed as cell growth at 10 uM by SRB assay; conditions: read-out: Activity; method in brief: as §5
NCI/ADR-RES = assay: Anticancer activity against Homo sapiens (human) NCI/ADR-RES cells assessed as cell growth at 10 uM by SRB assay; conditions: read-out: Activity; method in brief: as §5
CAKI-1 = assay: Anticancer activity against Homo sapiens (human) CAKI-1 cells by SRB assay; method in brief: as §4
HOP-62 = assay: Anticancer activity against Homo sapiens (human) HOP62 cells assessed as cell growth at 10 uM by SRB assay; conditions: read-out: Activity; method in brief: as §3
HCC 2998 = assay: Anticancer activity against Homo sapiens (human) HCC2998 cells assessed as cell growth at 10 uM by SRB assay; conditions: read-out: Activity; method in brief: as §3
HL-60(TB) [6] = assay: Anticancer activity against Homo sapiens (human) HL-60(TB) cells by SRB assay
Method in brief: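 NCI panel of about 60 human tumour cell lines, tested at five tenfold dilutions from 10−4 to 10−8 M, with sulforhodamine B read-out. GI50 (molar concentration giving half growth inhibition), TGI (total growth inhibition) and LC50 (50% death of initial cells) were calculated for each cell line.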

[7] = Anticancer activity against Homo sapiens (human) RPMI8266 cells assessed as cell growth at 10 uM by SRB assay; conditions: read-out: Activity; method in brief: as §5
OVCAR-3 = assay: Anticancer activity against Homo sapiens (human) OVCAR3 cells by SRB assay; method in brief: as §1
HCT-15 = assay: Anticancer activity against Homo sapiens (human) HCT15 cells assessed as cell growth at 10 uM by SRB assay; conditions: read-out: Activity; method in brief: as §3
OVCAR-5 = assay: Anticancer activity against Homo sapiens (human) OVCAR5 cells assessed as cell growth at 10 uM by SRB assay; conditions: read-out: Activity; method in brief: as §5
SR = assay: Anticancer activity against Homo sapiens (human) SR cells by SRB assay
Method in brief: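 NCI five-dose follow-up on the 60-line human tumour panel at tenfold dilutions from 10−4 to 10−8 M, with growth read by sulforhodamine B protein assay against untreated controls. For each cell line, GI50 (half growth inhibition), TGI (total growth inhibition) and LC50 (50% death of initial cells) are calculated as molar concentrations.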

UACC-62 = assay: Anticancer activity against Homo sapiens (human) UACC62 cells assessed as cell growth at 10 uM by SRB assay; conditions: read-out: Activity; method in brief: as §2
A498 = assay: Anticancer activity against Homo sapiens (human) A498 cells assessed as cell growth at 10 uM by SRB assay; conditions: read-out: Activity; method in brief: as §3
[8] = Anticancer activity against Homo sapiens (human) NCI-322M cells assessed as cell growth at 10 uM by SRB assay; conditions: read-out: Activity; method in brief: as §5
UO-31 = assay: Anticancer activity against Homo sapiens (human) UO31 cells assessed as cell growth at 10 uM by SRB assay; conditions: read-out: Activity; method in brief: as §2
SK-OV-3 = assay: Anticancer activity against Homo sapiens (human) SKOV3 cells assessed as cell growth at 10 uM by SRB assay; conditions: read-out: Activity; method in brief: as §5
MDA-MB-231 = assay: Anticancer activity against Homo sapiens (human) MDA-MB-231/ATCC cells by SRB assay; method in brief: as §4

O=c1sc2c(Cl)nc(-c3ccccc3)nc2n1-c1ccccc1
GI50 (OVCAR-8): 2.04 µM
TGI (OVCAR-8; read-out: pTGI): 43.7 µM
growth at 10 µM (SW-620): -4%
GI50 (NCI-H23): 3.63 µM
TGI (NCI-H23; read-out: pTGI (converted)): 30.9 µM
growth at 10 µM (DU-145): 34%
growth at 10 µM (HT-29 [1]): 10%
GI50 (A549): 43.7 µM
growth at 10 µM (K562): 19%
GI50 (SF-295 [2]): 57.5 µM
GI50 (SNB-75): 1.86 µM
CC50 (SNB-75; read-out: pLC50 (the source's name) (converted)): 56.2 µM
TGI (SNB-75; read-out: pTGI (converted)): 13.8 µM
GI50 (SNB-19): 41.7 µM
growth at 10 µM (HL-60(TB) [3]): 38%
GI50 (KM12): 81.3 µM
growth at 10 µM (CCRF-CEM): 23%
GI50 (HT-29 [4]): 3.89 µM
TGI (HT-29 [4]; read-out: pTGI (converted)): 19.1 µM
GI50 (MOLT-4): 12.9 µM
growth at 10 µM (U-251): 20%
growth at 10 µM (BT-549): 86%
growth at 10 µM (SF-295 [5]): 92%
growth at 10 µM (SK-MEL-2): 48%
growth at 10 µM (NCI/ADR-RES): 66%
GI50 (CAKI-1): 2.34 µM
LC50 (CAKI-1): 46.8 µM
TGI (CAKI-1; read-out: pTGI (converted)): 5.75 µM
growth at 10 µM (HOP-62): 15%
growth at 10 µM (HCC 2998): 90%
GI50 (HL-60(TB) [6]): 5.89 µM
growth at 10 µM [7]: 75%
GI50 (OVCAR-3): 1.78 µM
TGI (OVCAR-3; read-out: pTGI (converted)): 79.4 µM
growth at 10 µM (HCT-15): 28%
growth at 10 µM (OVCAR-5): 90%
GI50 (SR): 2.63 µM
TGI (SR; read-out: pTGI (converted)): 21.4 µM
growth at 10 µM (UACC-62): 62%
growth at 10 µM (A498): 44%
growth at 10 µM [8]: 62%
growth at 10 µM (UO-31): -79%
growth at 10 µM (SK-OV-3): 81%
GI50 (MDA-MB-231): 6.31 µM
